Measurements taken from PMC2912405 (Journal of medicinal chemistry, 2010).
Counter-ions that a name gives are not always drawn. One block for each compound: values may come before it.

Experiments:
[1] = target: T1, purified human LAL (phLAL) (Homo sapiens, UniProt P38571); conditions: previous studies; cited from earlier work
T1 sequence (P38571 77-399): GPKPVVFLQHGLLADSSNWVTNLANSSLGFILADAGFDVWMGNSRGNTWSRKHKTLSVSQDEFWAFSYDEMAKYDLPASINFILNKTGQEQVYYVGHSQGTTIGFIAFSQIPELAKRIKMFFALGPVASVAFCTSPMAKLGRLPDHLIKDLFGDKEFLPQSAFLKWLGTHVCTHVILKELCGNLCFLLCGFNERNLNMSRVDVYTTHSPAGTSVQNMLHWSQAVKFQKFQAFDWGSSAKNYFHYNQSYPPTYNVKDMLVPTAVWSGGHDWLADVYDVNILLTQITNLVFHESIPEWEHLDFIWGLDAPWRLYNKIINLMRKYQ

LAL = target: T2, LAL (Homo sapiens, UniProt P38571); test: LAL activity in lysates of compound-treated cells; format: cell-based; conditions: for inhibition of LAL in cell lysates: cells treated continuously ~4 days, Figure 4A; for inhibition of LAL in cell lysates after withdrawal: ~3 days treatment, ~1 day recovery in growth medium, Figure 4B
T2 sequence (P38571 77-399): T1 sequence (P38571 77-399)

phLAL [2] = target: T3, phLAL (Homo sapiens, UniProt P38571); conditions: earlier study; cited from earlier work
T3 sequence (P38571 77-399): T1 sequence (P38571 77-399)

many lipases = conditions: cited from earlier work
[3] = system: apparently normal human fibroblasts; test: LipidTOX green neutral lipid accumulation; format: cell-based; conditions: normal cells, ~3 days treatment; Figure 4D
In short: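 Normal human fibroblasts kept in MEM (2.2 g/L bicarbonate, 10% FBS) and treated with compound for ~3 days. Stained with LipidTOX green and imaged at 482/35 nm excitation, 536/40 nm emission, 20× 0.5 NA objective, with autofocus per site. LSO ratio is thresholded LipidTOX fluorescence within LSOs, normalised to total cell area from low-threshold filipin signal.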

NPC1 mutant cells = test: Filipin LSO assay of cholesterol accumulation; format: cell-based, human; conditions: ~3 days treatment, Figure 4C
In short: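 Compound-treated cells (~3 days) stained with filipin. Automated fluorescence imaging at 4 (10×) or 9 (20×) sites per well, 2×2 binning, laser autofocus per site, 12-bit images. After background correction, LSO ratio is integrated thresholded filipin fluorescence within LSOs, normalised to total cell area defined by low-threshold filipin signal.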

phLAL [4] = target: T3, phLAL; test: Time-dependence of LAL inhibition; format: biochemical; conditions: pre-incubation at 833 nM, 500 nM final, 37 °C; Figure 3
[5] = target: T1, purified human LAL (phLAL); test: In vitro LAL activity assay; format: biochemical; conditions: 10 μM compound; Supplemental Figures 1 and 2
[6] = target: T1, purified human LAL (phLAL); test: Lineweaver-Burk analysis of LAL inhibition; format: biochemical; conditions: 30 min pre-incubation at 37 °C, 4MUO at various concentrations
In short: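 Recombinant purified human LAL pre-incubated with compound for 30 min at 37 °C in 200 mM sodium acetate pH 5.5, 0.02% Tween-20. Started with varied 4-methylumbelliferyl oleate in Triton X-100 and followed by fluorescence (355/450 nm) for 45 min. Compound levels given as final. Double-reciprocal plots fitted by linear regression, two independent experiments.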

[7] = system: NPC1- or NPC2-defective mice; conditions: ref 5a, 9; cited from earlier work

Compound: O=C(Oc1nsnc1N1CCOCC1)N1CCCCC1 [Compound 14]
potency and specificity towards LAL [1]: significant potency and specificity towards LAL
inhibition of LAL in cell lysates (LAL): much higher level of inhibition of LAL upon cell lysis than 11, 13, 15, and 17
time-dependence of inhibition upon pre-incubation with phLAL (phLAL [2]): some time-dependence of inhibition

Compound: CCCCCCCCCCC[C@@H](C[C@@H]1OC(=O)[C@H]1CCCCCC)OC(=O)[C@H](CC(C)C)NC=O [orlistat]
inhibition of lipases (many lipases): potent inhibitor of many lipases

Compound: COC(N)=O [methyl carbamate]
inhibition of LAL activity at 10 μM [5]: None of these carbamates inhibited LAL

Compound: CNC(=O)Oc1ccc2c(c1)[C@]1(C)CCN(C)[C@@H]1N2C [eserine]
inhibition of LAL activity at 10 μM [5]: None of these carbamates inhibited LAL

Compound: CN(C)C(=O)Oc1cccc([N+](C)(C)C)c1 [neostigmine methyl sulfate]
inhibition of LAL activity at 10 μM [5]: None of these carbamates inhibited LAL

Compound: Cl.NCCCCCCNC(=O)OCc1ccccc1 [benzyl N-(6-aminohexyl) carbamate hydrochloride]
inhibition of LAL activity at 10 μM [5]: None of these carbamates inhibited LAL

Compound: COc1ccccc1OCC(O)COC(N)=O (stereo not drawn) [guaiacol glyceryl ether carbamate]
inhibition of LAL activity at 10 μM [5]: None of these carbamates inhibited LAL

Compound: β-cyclodextrins
accumulation of cholesterol and other lipids in LSOs [7]: significant reduction
lifespan [7]: significantly extends lifespan

More lines, main results first:

inhibition of LAL in cell lysates after withdrawal (LAL): maximal potency
Compound: O=C(Oc1nsnc1N1CCCCC1)N1CCCCC1 [Compound 12]
increase in neutral lipid accumulation [3]: most potent
inhibition of LAL in cell lysates (LAL): much higher level of inhibition of LAL upon cell lysis than 11, 13, 15, and 17
decrease in cholesterol accumulation (NPC1 mutant cells): most potent

inhibition of LAL in cell lysates after withdrawal (LAL): maximal potency
Compound: O=C(Oc1nsnc1N1CCCC1)N1CCCCC1 [Compound 10, 4-(Pyrrolidin-1-yl)-1,2,5-thiadiazol-3-yl piperidine-1-carboxylate]
inhibition of LAL in cell lysates (LAL): much higher level of inhibition of LAL upon cell lysis than 11, 13, 15, and 17
pre-incubation time-dependence of inhibition (phLAL [4]): significantly higher time-dependence than other compounds

inhibition of LAL in cell lysates after withdrawal (LAL): maximal potency
Compound: O=C(Oc1nsnc1N1CCCCCC1)N1CCCCC1 [Compound 16]
inhibition of LAL in cell lysates (LAL): much higher level of inhibition of LAL upon cell lysis than 11, 13, 15, and 17

inhibition of LAL activity at 10 μM [5]: None of these carbamates inhibited LAL
Compound: CN1CCC(OC(=O)Nc2ccc(F)cc2)CC1 [1-methyl-4-piperidinyl-N-(4-fluorophenyl) carbamate]

type of inhibition [6]: apparent competitive inhibitor
Compound: O=C(Oc1nsnc1N1CCCCC1)N1CCOCC1 [Compound 13]
potency and specificity towards LAL [1]: significant potency and specificity towards LAL
time-dependence of inhibition upon pre-incubation with phLAL (phLAL [2]): some time-dependence of inhibition

inhibition of LAL in cell lysates (LAL): least potent
inhibition of LAL in cell lysates after withdrawal (LAL): least potent
Compound: O=C(Oc1nsnc1N1CCOCC1)N1CCOCC1 [Compound 15]
increase in neutral lipid accumulation [3]: least potent
potency and specificity towards LAL [1]: significant potency and specificity towards LAL
time-dependence of inhibition upon pre-incubation with phLAL (phLAL [2]): some time-dependence of inhibition
decrease in cholesterol accumulation (NPC1 mutant cells): least potent
